The values that follow come from paper PMC7501955 (Drug Design, Development and Therapy, 2020).

The subject of this assay is duck HBV (DHBV). Put plainly: Antiviral efficacy in a duck HBV model, serum DHBV DNA by quantitative PCR. The assay is classed as in vivo, Pekin ducklings. To be noted: DHBV-infected ducks, 50 mg/kg 3TC; for Serum DHBV DNA: P<0.001. A digest of the protocol:
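Pekin ducklings were infected with DHBV-positive duck serum and assayed for DNA load 7 days later (T0). Groups of five received test compound at 25, 50 or 100 mg/kg by oral gavage for 14 days. Controls were saline (negative) and 3TC 50 mg/kg once daily (positive). Serum DHBV DNA was measured by qPCR on treatment days 0, 7, 14 and 3 days after stopping; mean ± SD.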

Consider `Nc1ccn([C@@H]2CS[C@H](CO)O2)c(=O)n1` [3TC, lamivudine], for which the “Reduction of serum DHBV DNA compared to vehicle controls” value (T7) was “up to 2 log10”. For the same molecule, the “Serum DHBV DNA” value is reported as “significantly inhibited” (T7 (day 7 of treatment)) and “significantly inhibited” (T14 (day 14 of treatment)).
